Assay outcomes (PubChem)
Many of the other results were omitted from the sample, so hits are more common in it than they were.
UPR CHOP act – activators of apoptotic CHOP UPR arm, primary screen, cell-based, CHO-CHOP luciferase reporter, luminescence, uHTS; UPR activation; percent of tunicamycin response over DMSO baseline; activation, % at 10 µM; actives 0.34% (n = 330,000); AID 449763, 2010;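 active = at 10 µM dose, activation of 40% or more, normalized to positive control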;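 also: 100% = tunicamycin at 10 µg/mL and 0% = DMSO alone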
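Assay system: CHO-CHOP cells, stable luciferase reporter of PERK-eIF2a-CHOP signalling / Buffer or medium: F12 plus 10% serum / Compound dosing: one dose, 10 µM in 0.5% DMSO / Times: 6 h compound treatment, 37 °C / Technique: luciferase luminescence / Read-out: % reporter activation, DMSO baseline versus tunicamycin full activation / Benchmarks: tunicamycin and DMSO controls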
L major viab – Leishmania major promastigote growth inhibition, primary screen; inhibition, % at 10 µM; Leishmania major promastigotes, resazurin fluorescence viability; actives 9% (n = 200,000); in the data active = inhibition above about 50%;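 also: promastigotes grown with compound for 44 hours at 28 °C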
CHOP inhibitor – inhibitors of CHOP promoter induction, primary screen, cell-based, unfolded protein response, luciferase reporter | CHO-K1 CHOP-promoter luciferase, tunicamycin-induced, 15-18 h | inhibition, % at 10 µM | actives 3.8% (n = 220,000);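 active = compounds that reduced the stress-induced luciferase reporter signal by more than about 70% of percent inhibition, limit read from the data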;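 also: 0% = tunicamycin plus vehicle and 100% = wells without tunicamycin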
UPR XBP1 act – activators of adaptive XBP1 UPR arm, primary screen, cell-based, CHO-XBP1 luciferase reporter, luminescence, uHTS. IRE1-XBP1 UPR activation; percent of tunicamycin response, DMSO as zero. AID 463104, 2010. activation, % at 20 µM. actives 0.33% (n = 330,000);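 active = versus positive control, 20 µM dose yields 30% or more activation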;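 also: 100% = tunicamycin at 10 µg/mL and 0% = DMSO only wells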
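incubation = overnight seeding at 37 °C, 6 h compound treatment at 37 °C | assay system = CHO-XBP1 cells stably carrying IRE1-XBP1-driven luciferase reporter | input = 1000 cells per well | detection = luciferase luminescence | dosing = single point, 20 µM final compound, 1% DMSO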
T cruzi inh – inhibitors of intracellular T. cruzi growth, primary screen, luminescence, NIH3T3 host cells | T. cruzi beta-gal in NIH3T3, 90 h | inhibition, % (no concentration beside the values) | actives 1.4% (n = 300,000);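 active = mean inhibition across valid replicates above about 55%, limit read from the data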;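 also: signal also drops with host cell toxicity which is not excluded here; 0% = plate median of DMSO wells and 100% = zero luminescence signal; higher percent means less beta-gal luminescence so fewer parasites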
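System: mouse NIH/3T3 fibroblasts infected with β-gal-expressing T. cruzi Tulahuen C4 / Input: NIH/3T3 cells, 5,000 per well / Buffer or medium: Low-serum DMEM with 2% FBS / Probe or stimulus: 5000 reporter trypomastigotes per well / Schedule: ≥90 h infection period, 3 h prior cell attachment / Measured by: GalScreen luminescence, 60 min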
Dynein transport – inhibitors of GR-EGFP nuclear translocation, primary screen, dynein cargo transport inhibitor project, imaging, high-content, 3617.4 mouse cells. actives 0.47% (n = 220,000). test concentration mostly 20 µM; stimulated with dexamethasone, 1 µM; hits give low values. AID 1381, 2008. z-score, hits read low;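 active = plate z-score of nuclear minus cytoplasmic receptor signal below a set negative limit, without overly bright fluorescence or cell loss, cut at about -3.5 in these data, passing the limit was not always enough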;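 also: z-score of nuclear minus cytoplasmic ring GR-EGFP intensity difference per well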
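Buffer or medium – tet-free medium with charcoal-stripped serum · Signal – automated 10x imaging of fixed Hoechst-stained cells · Also added – dexamethasone agonist, 1.0 µM final, for 30 min · Incubation – induction 48 h, compound 1 h, agonist 30 min · Read-out – GR-EGFP nuclear translocation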
* marks the source's active call; other numbers are inactive results; . = no result given.

SMILES	UPR CHOP act	L major viab	CHOP inhibitor	UPR XBP1 act	T cruzi inh	Dynein transport
CCOC(=O)c1c(C)nc2sc(C(=O)Nc3ccc(OC)cc3)c(N)c2c1-c1ccc(OC)cc1	1	21	0	0	29	-0.7
OC(CNCCc1ccc(C(F)(F)F)cc1)COC(c1ccccc1)c1ccccc1 (stereo not drawn)	0	.	.	-2	46	.
OCCNCc1ccc(-c2ccccc2)cc1	0	63*	19	-1	12	-0.18
Cc1cc(Br)ccc1SCC(=O)OCC(=O)NC(C)c1ccccc1 (stereo not drawn)	0	-5	27	1	12	-0.99
Cc1cc(Cl)ccc1OCC(=O)OCC(=O)N1CCC(C(N)=O)CC1	0	.	.	-1	.	.
COc1ccc(C2=NN(C(C#N)c3ccc(OC)cc3)C(c3ccccc3)C2)cc1 (stereo not drawn)	.	69*	-12	.	11	0.028
COc1cc(/C=C/C(=O)Nc2nnc(CC(C)(C)C)s2)cc(OC)c1OC	1	4	90*	-1	28	0.71
N#Cc1ccc(OCCN2CCc3ccccc3C2)cc1	1	.	.	2	2	.
O=C(N/N=C/c1ccncc1)c1sc2ccccc2c1Cl	1	.	.	0	3	.
C/C(=N\NC(=O)c1cccc(Cl)c1)c1cccc(NC(=O)c2ccco2)c1	1	32	-12	3	-6	0.53
COC(=O)c1ccc(NC(=O)CSC2=NC(=O)C(c3ccccc3)C(=O)N2)cc1 (stereo not drawn)	4	53*	38	-1	-4	1.4
Cc1ccc(C2(C(=O)N3CCC(n4nc(-c5ccccc5)oc4=O)CC3)CC2)cc1	0	.	.	-1	19	.
CCC(C)N(C(=O)COC(=O)c1ccccc1SCC(=O)N1CCCC1)C1CCS(=O)(=O)C1 (stereo not drawn)	1	.	.	-1	-2	.
CSC1=N/C(=C\c2c(F)cccc2Cl)C(=O)S1	-3	28	74*	1	-8	-1.4
CCOc1ccccc1N(CC(=O)Nc1cc(OC)ccc1OC)S(=O)(=O)c1ccccc1	4	.	.	-2	19	.
COc1ccc(NC(=O)Nc2nc(C)cc(C)n2)c(OC)c1	0	.	7	0	-19	0.34
COc1ccc(C2/C(=C(/O)c3ccc4c(c3)CC(C)O4)C(=O)C(=O)N2CCN2CCOCC2)cc1OC (stereo not drawn)	-1	.	.	-1	1	.
CCN(CC)c1ccc(NC(=O)c2ccc3c(c2)c(C)c(C)n3C)cc1	2	45	-14	5	69*	0.38
COc1cc(NC(=O)c2cccs2)c(C(=O)OCC(=O)NC(=O)NC(C)(C)C)cc1OC	-1	-4	52	6	-5	2.6
O=C(CN1C(=O)NC(c2ccccc2)(c2ccccc2)C1=O)NCC(=O)Nc1ccc(F)cc1	1	.	.	-1	.	.
Cc1cccc(NC(=O)CCN2CC(C)OC(C)C2)c1 (stereo not drawn)	-1	89*	-28	1	4	0.91
COc1cc(NC(=O)c2sc3ncn(CC(=O)N4CCCCC4)c(=O)c3c2C)cc(OC)c1OC	0	.	.	-4	-14	.
COc1cccc(-n2c(CN3CCN(c4ccc(C)cc4)C(C)C3)nc3ccc([N+](=O)[O-])cc3c2=O)c1 (stereo not drawn)	1	92*	11	0	39	-0.28
Cc1ccc(C(=O)N2CCCC(CCC(=O)N3CCN(c4ccccn4)CC3)C2)cc1 (stereo not drawn)	3	.	.	-4	20	.
COc1cc(C(=O)Nc2ccc(Cl)c(C(F)(F)F)c2)cc(OC)c1OC	3	80*	50	-2	9	0.54
SMILES	UPR CHOP act	L major viab	CHOP inhibitor	UPR XBP1 act	T cruzi inh	Dynein transport
CC1(C)NC(=O)N(CCC(=O)Nc2cc(C(F)(F)F)ccc2Cl)C1=O	0	.	.	5	.	.
C=CCC(O)(CC=C)CNC(=O)c1ccc(OC)c(OC2CCN(C(C)=O)CC2)c1	0	.	.	-2	-24	.
Cc1cccc(C(=O)NC(=S)NNC(=O)c2ccccc2Cl)c1	-2	-12	86*	0	13	-1.4
Cc1cc(NC(=O)COC(=O)c2ccc(OC(F)(F)F)cc2)no1	2	.	.	-1	.	.
COc1ccc(NC(=S)N2CCCC(c3nc4ccc(C)cc4[nH]3)C2)c(OC)c1 (stereo not drawn)	1	100*	24	1	2	3
Cc1cc[n+](C2=C([O-])c3ccccc3C(=O)/C2=N\S(=O)(=O)c2cccs2)cc1C	0	25	-29	0	57*	-1
O=C(CN1CCCCC1)Nc1ccc(S(=O)(=O)N2CCOCC2)cc1	0	97*	9	-2	-14	1.1
Cc1cc(CN2CCOCC2)c(O)c(C2(C)CCCCC2)c1	-4	56*	38	3	11	0.82
C/C(=N\Nc1ccccn1)c1ccc(S(=O)(=O)NCc2ccco2)cc1	1	7	41	2	-9	-0.41
Cc1nn(Cc2ccc(Cl)cc2)c(C)c1NC(=O)CCCn1nc([N+](=O)[O-])c(Cl)c1C	0	23	56	-2	57*	0.96
Cc1cccc(-n2cc(CN3CCN(Cc4nccn4C)CC3)c(-c3cccc(F)c3)n2)c1	5	90*	-29	5	35	0.17
Cc1cc(C)c2c(n1)sc1c(N3CCOCC3)ncnc12	.	7	.	.	.	-0.82
CN(CCNC(=O)c1ccc(CS(=O)(=O)c2ccc(Br)cc2)o1)CCc1ccccc1	3	.	.	-10	37	.
C/C(=N\NC(=O)c1nn(C)cc1Br)c1cccc(NC(=O)c2ccncc2)c1	1	63*	-28	2	13	0.25
CCN(CC)c1ccc2cc(-c3nc4ccccc4n3C)c(=O)oc2c1	.	3	.	.	20	1.7
Cc1cc(C)n(-c2nnc(C)n2/N=C/c2ccco2)n1	0	-2	-6	0	-1	-0.25
Cc1ccccc1N(CC(=O)NCc1ccc2c(c1)OCO2)C(=O)CCC(=O)Nc1ccccn1	-1	61*	19	-2	-1	-0.85
NC(=O)c1c(NC(=O)Cn2cnc([N+](=O)[O-])n2)sc2c1CCCC2	-1	.	11	-4	51	0.19
C/C(=N\NC(=O)CNc1cccc(C(F)(F)F)c1)c1ccc(Br)cc1	2	-3	94*	2	5	-0.39
CN(C)CCCNC(=O)c1ccc(Cl)c(S(=O)(=O)N(C)c2ccccc2)c1	-1	3	-7	-5	65*	-0.21
CCc1ccc(N(CC(=O)NC(C)C)C(=O)CCC(=O)Nc2ccccn2)cc1	-1	.	.	-2	-12	.
Cc1ccc(S(=O)(=O)Nc2cc(C(=O)NCCN3CCCC3)ccc2N2CCCCC2)cc1	-1	99*	44	5	29	-1.1
CCOC(=O)C1CCCN(CCC(=O)Nc2ccc3c(c2)CCC3)C1 (stereo not drawn)	-1	90*	20	-1	8	-0.71
